Laboratory results taken from ChEMBL document CHEMBL1141128, “Structure-activity relationship study on a simple cationic peptide motif for cellular delivery of antisense peptide nucleic acid” (J Med Chem, 2005).
Non-standard residues stand in square brackets, D forms with d. Residues, ends and D or L forms follow the SMILES beside them. hLys = NCCCCC[C@H](N)C(=O)O; Nlys = NCCCCNCC(=O)O

Assays:
CD40 mRNA [1] = test: […] CD40 expression in BCL1 cells treated with 3 uM peptide nucleic acid (PNA)conjugate; n=3; type: functional, cell-based; settings: Mus musculus
How it was run: (§1)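 Mouse BCL1 cells in DMEM with 10% FBS, given conjugate at 1, 3 or 10 μM by free uptake (no transfection agent) for 3 days. Cells trypsinised and stained 1 h with FITC anti-CD40 (HM40-3) or isotype control, then surface CD40 read by flow cytometry. Results are % untreated control, mean ± SD, n = 3.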

[2] = Half-life of the conjugate when treated with 10% foetal bovine serum for enzymatic stability; type: ADME, Bos taurus; settings: cattle
How it was run: (§2)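 Conjugates at 20 μM in 10% FBS RPMI 1640 medium or 25% mouse serum (Hepes-stabilised, diluted in PBS, pH 7.1–7.4), incubated at 37 °C. Sampled to 168 h (FBS) or 48 h (serum); proteins precipitated with 10% DCA, PNA 6mer internal standard added. Analysed by C3 RP-HPLC at 60 °C; t1/2 from normalised full-length peak area versus time.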

CD40 mRNA [3] = test: […] CD40 expression in BCL1 cells treated with 10 uM peptide nucleic acid (PNA)conjugate; n=3; type: functional, cell-based; settings: Mus musculus; how it was run: as §1
CD40 mRNA [4] = test: […] CD40 expression in BCL1 cells treated with 1 uM peptide nucleic acid (PNA)conjugate; n=3; type: functional, cell-based; settings: Mus musculus; how it was run: as §1
BCL1 [5] = test: Inhibitory concentration against BCL1 cell proliferation in WST-1 assay; type: functional, Mus musculus
How it was run: (§3)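 BCL1 cells, 2000 per well, grown in DMEM with 10% FBS at 37 °C and 5% CO2. Exposed to conjugate for 3 days, then viable cells read by WST-1 absorbance at 450 nm. Value is the concentration at which absorbance fell below 50% of untreated control; triplicates.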

[6] = Half-life of the conjugate when treated with 25% murine serum for enzymatic stability; No data available; type: ADME; settings: mouse; how it was run: as §2
[7] = Half-life of the conjugate when treated with 25% murine serum for enzymatic stability; No degradation observed within the period of time indicated; type: ADME; settings: mouse; how it was run: as §2
BCL1 [8] = test: Inhibitory concentration against BCL1 cell proliferation in WST-1 assay; Range 10-20; type: functional, Mus musculus; how it was run: as §3
[9] = Half-life of the conjugate when treated with 25% murine serum for enzymatic stability; type: ADME; settings: mouse; how it was run: as §2
BCL1 [10] = test: Inhibitory concentration against BCL1 cell proliferation in WST-1 assay; Range 5-10; type: functional, Mus musculus; how it was run: as §3
[11] = Half-life of the conjugate when treated with 25% murine serum for enzymatic stability; Range 2-3 h; type: ADME; settings: mouse; how it was run: as §2

For `NCCCCC[C@H](NC(=O)[C@H](CCCCN)NC(=O)[C@H](CCCCCN)NC(=O)[C@H](CCCCN)NC(=O)[C@H](CCCCCN)NC(=O)[C@H](CCCCN)NC(=O)[C@H](CCCCCN)NC(=O)[C@@H](N)CCCCN)C(=O)N[C@H](C=O)CCCCN` (H-K[hLys]K[hLys]K[hLys]K[hLys]K-aldehyde), the UTC (CD40 mRNA [1]) was 61%, the half-life [2] was over 168 h and the UTC (CD40 mRNA [3]) was 32%. The UTC (CD40 mRNA [4]) was 81%, the “IC50 for cell proliferation” value (BCL1 [5]) was over 20 µM and the T1/2 [6] was “No data available”.

`NCCCC[C@@H](C=O)NC(=O)[C@@H](CCCCN)NC(=O)[C@@H](CCCCN)NC(=O)[C@@H](CCCCN)NC(=O)[C@@H](CCCCN)NC(=O)[C@@H](CCCCN)NC(=O)[C@@H](CCCCN)NC(=O)[C@@H](CCCCN)NC(=O)[C@H](N)CCCCN` showed a UTC (CD40 mRNA [1]) of 81%, a half-life [2] of over 168 h and a UTC (CD40 mRNA [3]) of 54%. For the same molecule, the half-life [7] was over 48 h, the UTC (CD40 mRNA [4]) was 97% and the IC50 (BCL1 [8]) was 20 µM.

In the case of `NCCCC[C@@H](C=O)NC(=O)CC(CCCN)NC(=O)CC(CCCN)NC(=O)CC(CCCN)NC(=O)CC(CCCN)NC(=O)CC(CCCN)NC(=O)CC(CCCN)NC(=O)CC(CCCN)NC(=O)CC(N)CCCN` (stereo partly specified), the UTC (CD40 mRNA [1]) was 81%, the half-life [2] was over 168 h and the UTC (CD40 mRNA [3]) was 66%. For the same molecule, the UTC (CD40 mRNA [4]) was 94%, the half-life [9] was over 48 h and the Cell viability (BCL1 [10]) was 10 µM.

`NCCCC[C@@H](C=O)NC(=O)[C@H](CCCCN)NC(=O)[C@H](CCCCN)NC(=O)[C@H](CCCN=C(N)N)NC(=O)[C@H](CCCCN)NC(=O)[C@H](CCCCN)NC(=O)[C@H](CCCN=C(N)N)NC(=O)[C@H](CCCCN)NC(=O)[C@@H](N)CCCCN` (H-KKRKKRKKK-aldehyde) showed a UTC (CD40 mRNA [1]) of 76%, a half-life [2] of 90 h and a UTC (CD40 mRNA [3]) of 43%. It also gave a UTC (CD40 mRNA [4]) of 90%, an IC50 (BCL1 [8]) of 20 µM and a half-life [11] of 3 h.

`NCCCC[C@H](NC(=O)CN(CCCCN)C(=O)[C@H](CCCCN)NC(=O)CN(CCCCN)C(=O)[C@H](CCCCN)NC(=O)CN(CCCCN)C(=O)[C@H](CCCCN)NC(=O)CN(CCCCN)C(=O)[C@@H](N)CCCCN)C(=O)O` (H-K[Nlys]K[Nlys]K[Nlys]K[Nlys]K-OH) gave a UTC (CD40 mRNA [1]) of 96%, a half-life [2] of over 168 h and a UTC (CD40 mRNA [3]) of 70%. The UTC (CD40 mRNA [4]) was 111%, the IC50 (BCL1 [8]) was 20 µM and the T1/2 [6] was “No data available”.

`N=C(N)NCCC[C@H](NC(=O)[C@H](CCCNC(=N)N)NC(=O)[C@H](CCCNC(=N)N)NC(=O)[C@H](CCCNC(=N)N)NC(=O)[C@H](CCCNC(=N)N)NC(=O)[C@H](CCCNC(=N)N)NC(=O)[C@H](CCCNC(=N)N)NC(=O)[C@@H](N)CCCNC(=N)N)C(=O)N[C@H](C=O)CCCCN` (H-RRRRRRRRK-aldehyde) gave a UTC (CD40 mRNA [1]) of 81%, a half-life [2] of 20 h and a UTC (CD40 mRNA [3]) of 60%. The UTC (CD40 mRNA [4]) was 102%, the “IC50 for cell proliferation” value (BCL1 [5]) was over 20 µM and the half-life [11] was 3 h.
